Reference: the EternaBench riboswitch data

System: MS2 coat protein
Experiment: apparent Kd, MS2 coat protein; higher = weaker binding; RNA-MaP array; FMN 200 µM where present
How it was run: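 SNAP-549-labelled MS2 coat protein, doubled from 0.7 or 1.5 nM to 3 µM, was titrated over designs transcribed by stalled E. coli RNA polymerase on Illumina sequencing-chip clusters. Titrations were run without and then with constant ligand in 100 mM Tris-HCl pH 7.5, 80 mM KCl, 4 mM MgCl2, BSA, DTT, yeast tRNA and Tween-20. The apparent Kd is the median of filtered per-cluster fits to green signal normalised to red-channel RNA signal and control-cluster median Fmax.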

[1] = designed as: OFF switch for flavin mononucleotide, no ligand
[2] = ligand present: flavin mononucleotide, designed as: OFF switch for flavin mononucleotide
[3] = designed as: ON switch for flavin mononucleotide, no ligand
[4] = ligand present: flavin mononucleotide, designed as: ON switch for flavin mononucleotide

Sequence | apparent Kd [1] | apparent Kd [2] | apparent Kd [3] | apparent Kd [4]
CACGGCAUCGGAGGAUAUACAUGAGGAUCACCCAUGUGGGUUGUACGCCGUGUAGAAGGCCGAGACCACCUUCUAGCUGGGAAG | 11.7 nM | 33.1 nM |  | 
GGGUACGUUUCGUAGCAGUGUCAUCGAGAAGGCCCUGACAUGAGGAUCACCCAUGUUGUUACAUGGGAGGAUAUCGAUGAUUUU |  |  | 19.1 nM | 6.06 nM
CUCCUCGAAGGAUAUACUGUGGAUCAUAAGUCAGGGAGGUUACAUGAGGAUCACCCAUGUAGAAGGUCGAGGUG | 67.2 nM | 428 nM |  | 
UAUGGUUAAGUCAGGAUAUGCUCAUAGAGGUCUGUGCAGAAGGGACAUGAGGAUCACCCAUGUAUGGUAGUGUU | 194 nM | 240 nM |  | 
UUGAGGAAUUAAGGAUAUUGAGUACAUAUGUUUAACAUGAGGAUCACCCAUGUGGGUUGCGGUAUCGAGAAGGUAAAUUACAAG |  |  | 129 nM | 133 nM
AGCAUGGUAGGAUAUACGGAACAUUAGGGUUUGUUAUGUGGACAUGAGGAUCACCCAUGUAGAAGGGCCGUGCA | 35.6 nM | 67.5 nM |  | 
UUACUAUUGGAGAAGGGUCGAUCAUAUAGAAUGACAGGAUAUCCAACAUGAGGAUCACCCAUGUGUCACCCAUAUGAGGAUCAC | 34.3 nM | 52.4 nM |  | 
CGGCAUCAUGUAGGAUAUGCGUGGCGAAGCUAUGCAGAAGGACAUGAGGAUCACCCAUGUCUUACCUAGCGUACUAGGUUGCCG | 6.37 nM | 16.1 nM |  | 
AAUUCACAUGAGGAUCACCCAUGUCAGGAUAUGGUUUCACGUGUUUCGGUGCUUGAGGCCAGAAGGGACAGCUA | 67 nM | 98.6 nM |  | 
UUUCCGCGAGGAUAUACGGGCUGUGCUUUUCAUUUCUUACAACAUGAGGAUCACCCAUGUAGAAGGUGCUUCUU | 208 nM | 196 nM |  | 
UUUUAACAUGAGGAUCACCCAUGUGAGGAUAUCGAAAUUUAUAUUUAUAUUUAUUAAUCGAGAAGGCACAUUUU | 132 nM | 162 nM |  | 
ACAGCAGUAGGAUAUACAUCACCAUCCGACCGUUGAUUUCAACAUGAGGAUCACCCAUGUAGAAGGGCUAGUUG | 93.2 nM | 65.7 nM |  | 
AAAUAGAAUGAGGAUAUCGUAUUAUAUUUAGUACGAGAAGGCAUUACAUGAGGAUCACCCAUGUUUUGUUGGGA | 21.8 nM | 57.9 nM |  | 
GUGGUUGUCGUAGGAUAUGUAGGAUAUUCCUACAUGAGGAUCACCCAUGUUAGCAUGGAAGAAGGACAGAAGGACGAUGACCAG |  |  | 904 nM | 15.1 nM
GGAUGACAAAGUCAUCCUAUUCGAACAUGAGGAUCACCCAUGUAGGAUAUGCAACUCAAAGAGUUGCAGAAGGACAUGUGCCUU | 30.9 nM | 153 nM |  | 
AUCAGCUCGUCAGGAUAUACGUCACUGAGUCAGCAGUGUGGUAAGAUCACAUGAGGAUCACCCAUGUAGAAGGGACGAGCUGAU | 16.3 nM | 241 nM |  | 
UUAAUCAUGUAGAAGGACGGAUAUUAAGAGAACGUAGGAUAUACAGAAGACAUGAGGAUCACCCAUGUGAACAUGGUACAUAGG | 241 nM | 62.5 nM |  | 
GGACGGAAAGUGAGGAUAUGCUCUACCUCGGUAGAGCAGAAGGCACAUGAGGAUCACCCAUGUGAUUGCUGUUC | 27.1 nM | 261 nM |  | 
CCUCUACAUGAGGAUCACCCAUGUGAGGAUAUGCGAGGCGCGCCCGAUAGGCGCGCCGGUAGAAGGCAUGUGGU | 23.5 nM | 50.5 nM |  | 
GUUAUUAACAAGAAGGCAUACAUGAGGAUCACCCAUGUUCUACAUGGAUAAUGAGGAUAUUGCUAAUACAUGAGGAUCACCCAG | 72 nM | 66.9 nM |  | 
GUAGCAUUGAGAGGAUAUCCAUACCGGAAACGGACAUGAGGAUCACCCAUGUGGCGAAAGCCUUGGGAGAAGGCUCUAUGCUAC |  |  | 4.35 nM | 3.52 nM
GAUCGUAUCCUAGGAUAUUCAUAAAACAUGAGGAUCACCCAUGUUAACUUGGGAGAAGGAGGAUACGAUCAACAGCGAAAGCUG |  |  | 7.35 nM | 5.09 nM
GCUCUGGCAUGAGGAUAUGGUCAGCUUUGCUGACCAGAAGGCAUGUCAAUAGACAUGAGGAUCACCCAUGUAGUUAACAGAGCA |  |  | 538 nM | 37.3 nM
CCCUCACAUGAGGAUCACCCAUGUCAGGAUAUCUAGUCAGACAGUAUAGCACUGCUGAAGAGAAGGGACGUAAA | 16.4 nM | 20 nM |  | 
GCUAGUAUUGCAGGAUAUUGAGAAUAAUUAUGGCAAGAAGGGCAUAACAUGAGGAUCACCCAUGUAUUCCUUAGUGAUACUAGC | 9.07 nM | 8.33 nM |  | 
UUUUCGAACCGAGGAUAUCCUUAUAAGAAACAUGAGGAUCACCCAUGUAAAGGGAAUUAUUUGAAGGAGAAGGCGGAUUUUGUU |  |  | 50.1 nM | 32 nM
ACAUGAGGAUCACCCAUGUAGAAUGAAGAAGGUAGAUACUUGAGGCUCACCCAUGUACAUGGGACUAAGGAUAUUCUAAUAAUU |  |  | 42.7 nM | 27.7 nM
UUUUAACAUGAGGAUCACCCAUGUGAGGAUAUCGAAAUUUAUAUUAAUAUUAAUAAAUCGAGAAGGCACAUUUU | 117 nM | 127 nM |  | 

Sequence | apparent Kd [1] | apparent Kd [2] | apparent Kd [3] | apparent Kd [4]
UUUAAUUUAAUUAAGAUCACAUGAGGAUCACCCAUGUAUAUAUAGGAUAUCAGCUCGAAUAGAGCUGAGAAGGAUAUAUACAUA | 69.3 nM | 36.2 nM |  | 
ACAUGAGGAUCACCCAUGUUCACAUAGGAUAUUGAUUAUAUUGGUUUUAGAAUAGUAAUUAACCUCAAGAAGGAUGCCAGAUCU |  |  | 13.7 nM | 10.1 nM
AUAGGCCUAGGAUAUACAUGAGGAUCACCCAUGUUAACACUUCAAUCAAGUUAAUAUUGUAGAAGGAGGAAUAA | 30.4 nM | 29.4 nM |  | 
GUUGUGUAAGGAUAUGCCUGGCCGUGAGGCCAGAUUGAAUGGCAGAAGGUACAUGAGGAUCACCCAUGUACGGG | 33.2 nM | 188 nM |  | 
GUUAUAAUUGAAGGAUAUCUAUAUCCAACAUGAGGAUCACCCAUGUUGAGGAUCACCCAUGUAAAGGAGAAGGUUAAUUAUAAU |  |  | 84.2 nM | 25.2 nM
UAAUCUCAGAUAGGAUAUAUAGGAUGAUUUAAGACCGAACAUGAGGAUCACCCAUGUGAUUAUUUGUAGAAGGAUCAAUGACCC |  |  | 72.4 nM | 79.2 nM
UGAUCGAGAGAUCUUAGAUUCUGGUAGGAUAUACAUUAUAGAAGUUAUACAUGAGGAUCACCCAUGUAGAAGGACUAGAGUCUA | 5.73 nM | 7.54 nM |  | 
ACAAAUCAUGUAGGAUAUCGAUUGCGUCGCGAUCGAGAAGGACAAGAGGGUCACCCUUGUACAUGAGGAUCACCCAUGUCAUGA | 193 nM | 120 nM |  | 
AAGUCAGCAGGAUAUGCGAUGUUGGGCUAGGUAGCGUGACCACAUGAGGAUCACCCAUGUAGAAGGGCUGGCUA | 33.4 nM | 34.4 nM |  | 
GUCAGCUCGUGAGGAUAUACCACACUGCUUCGGCAGUGUAUUAAGAUCACAUGAGGAUCACCCAUGUAGAAGGCACGAGCUGAU | 6.32 nM | 34.2 nM |  | 
GUAUAUCACUAAGGAUAUCUGUAUUUUGUUGAAACAUGAGGAUCACCCAUGUUCAUGAAAUUAUAGGAGAAGGUAGAGAUAUAC |  |  | 4.96 nM | 4.57 nM
GGAAUAAAUGCAGGAUAUACGUGGAAAGCCUUCAACAUGAGGAUCACCCAUGUAGAAGGGCAUCUCCCGACCGAAUCGGAUCUC | 5.72 nM | 6.25 nM |  | 
AUUAUGUUAGGAUAUGCUUAUGGUGGAUAGUCCAAUAUGAUGCAGAAGGGACAUGAGGAUCACCCAUGUACUGA | 24.9 nM | 27.3 nM |  | 
UGUCGGAGCAGAGGAUAUUACAUGAGGAUCACCCAUGUAUGAACCAAUAGCUGGAAACAGCAAUGUAAGAAGGCUGCUCUGACA | 11.5 nM | 150 nM |  | 
UUUUAACAUGAGGAUCACCCAUGUGAGGAUAUCGAAAUUUAUAUUAAUAUUUUUAUAUCGAGAAGGCACAUUUU | 92.8 nM | 78.4 nM |  | 
GGUACCAUCACAGGAUAUGCUUUCCUUUGGGAAGCAGAAGGGUGUAACAUGAGGAUCACCCAUGUGGUGCCAGGGCGUGGGCCC |  |  | 212 nM | 19.2 nM
AGCUACGUUUCGUAGCAGUGUCAUCGAGAAGGCUCAAAUACAUGAGGAUCACCCAUGUUAACAUGGGAGGAUAUCGAUGAUACA |  |  | 63.6 nM | 7.86 nM
UGUGCAUCAGGAUAUAUGUGGCGACCGUGAGGUCGAAGGUUACAUGAGGAUCACCCAUGUAGAAGGGAUGUACU | 63.2 nM | 187 nM |  | 
UUUAUAUUCAGAGGAUAUUGAUGUUGUAUUUUACAAGAAGGCUGUUUGUUUUGUAAUGUUAUUAUACAUGAGGAUCACCCAUGU |  |  | 20.6 nM | 17.3 nM
AGAAACAGAGGAUAUCGCGGACAGCACAUGAGGAUCACCCAUGUGAUGCUCCGCGGGCCGCGAGAAGGCUGAAAUG | 15.1 nM | 36.8 nM |  | 
GCACUGGAUGUAGGAUAUCAGGACGAUAAGUCCUGAGAAGGACAUGAGGAUCACCCAUGUGACUCAUAACCAGUGCAUAAUAUA | 27 nM | 142 nM |  | 
GACAUACAUGAGGAUCACCCAUGUUCAGACGGGCAAGGAUAUGUGUGGAAACCAUACUAUACAGAAGGUGUCUGUC |  |  | 26.5 nM | 17.6 nM
AGAGAAUACUCAGGAUAUCUUAAUAGAAAGAGUAGAGAAGGGAGACAUGAGGAUCACCCAUGUGAAGUCUUGAGACUACAUGGU | 367 nM | 470 nM |  | 
UUACAGGUUUAAGGCGUUCCCAGACAUGAGGAUCACCCAUGUAGAAGGACCGUAAGAAAUUUUCGGUAGGAUAUACAUUAAGGG | 28.6 nM | 29.2 nM |  | 
GCGCAAACAUGAGGAUAUGUAUUAAAUAAUAAUACAGAAGGCAUGUCAAAUGACAUGAGGAUCACCCAUGUUGGCAAAAUGCGC |  |  | 80.6 nM | 15.9 nM
GUCAGCUCGUGAGGAUAUACAACACUGCUUCGGCAGUGUAUUAAGAUCACAUGAGGAUCACCCAUGUAGAAGGCAUGAGCUGAU | 14.9 nM | 297 nM |  | 
CUUUUGUGAGGAUAUCAGUAGUAAAUAAAUUAAAUUACUACUGAGAAGGCACAUGAGGAUCACCCAUGUUCCUC | 38.3 nM | 249 nM |  | 
